# Assay results as given in PMC6543826 (Bioorganic chemistry, 2018).
# Several values for one entry are separate records, joined by “and”; a condition that tells them apart may be missing. Equal entries are not always repeated.
# Key:
# CCRF-CEM = test: cells; assay type: cell-based
# HL-60 (TB) = test: cells; assay type: cell-based
# EKVX = test: NCI-60 SRB screen, Non-small cell lung cancer; assay type: cell-based, human
# HOP-92 = test: cells; assay type: cell-based
# NCI-H322M = test: cells; assay type: cell-based
# NCI-H522 = test: cells; assay type: cell-based
# HCC-2998 = test: cells; assay type: cell-based
# HCT-116 = test: cells; assay type: cell-based
# KM 12 = test: cells; assay type: cell-based
# SW-620 = test: cells; assay type: cell-based
# SF-295 = test: cells; assay type: cell-based
# SNB-19 = test: cells; assay type: cell-based
# M14 = test: cells; assay type: cell-based
# SK-MEL-28 = test: cells; assay type: cell-based
# SK-MEL-5 = test: cells; assay type: cell-based
# OVCAR-3 = test: cells; assay type: cell-based
# OVCAR-4 = test: cells; assay type: cell-based
# OVCAR-8 = test: cells; assay type: cell-based
# A498 = test: NCI-60 SRB screen, Renal cancer; assay type: cell-based, human
# ACHN = test: cells; assay type: cell-based
# DU-145 = test: cells; assay type: cell-based
# MCF7 = test: cells; assay type: cell-based
# p38MAPKα = p38MAPKα (Homo sapiens, UniProt Q16539); test: in vitro kinase assay, GST-ATF2; assay type: biochemical
# [1] = test system: BRAF-mutant A375 melanoma cells; test: A375 cell viability, MTS assay; assay type: cell-based; details: Homo sapiens, A-375, 72 h, read-out: A375 Cell Viability IC50
# In short: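 A375 cells were kept in RPMI with 10% heat-inactivated FBS, Glutamax and penicillin/streptomycin at 37 °C in 5% CO2. 2000 cells per well were treated with a range of test compound doses for 72 h. Viability was read by MTS assay. Run in triplicate.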
# [2] = test system: ERK substrates (p90RSK and ELK) phosphorylation in A375 cells; test: western blotting of MAPK pathway phosphorylation in A375 cells after EGF; assay type: cell-based, human
# In short: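 A375 cells (1,000,000 per well) were seeded 24 h, then treated with DMSO or test compound (0.5–25 μM) in serum-free medium for 4 or 12 h. Cells were stimulated with 100 nM EGF for 10–15 min, lysed, and 60 μg lysate was blotted. Probes: phospho-p90RSK (Thr573), RSK, phospho-Elk-1 (Ser383), phospho- and total ERK1/2, phospho-JNK (Thr183/Tyr185). Done twice.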
# A375 cells [3] = test: anchorage dependent colony formation assay; assay type: cell-based, human; details: A375, 10–14 days
# In short: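 1000 A375 cells per 60 mm plate adhered for 24 h, then were treated with various test compound doses for 10–14 days. Plates were PBS-washed and fixed in 4% paraformaldehyde (15 min, room temperature). They were stained with 0.2% crystal violet in 20% methanol for 10 min, water-washed and imaged under microscope.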
# A375 cells [4] = test: IncuCyte real time proliferation assay; assay type: cell-based, human; details: imaged every 1 h for 90 h
# In short: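 Real-time growth: 2000 A375 cells per well adhered for 24 h, then were treated with a range of test compound doses. Phase images were taken on IncuCyte ZOOM (10× objective) every 1 h for 90 h in total. Growth confluence was estimated from the images and plotted.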
# [5] = test system: caspase 3/7 in A375 cells; test: IncuCyte Caspase 3/7 apoptosis assay; assay type: cell-based, human; details: doses of 3.7 and 33.3 μM, after 48 and 72 h
# In short: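 2000 A375 cells per well adhered for 24 h, then received test compound doses plus a constant concentration of IncuCyte Caspase-3/7 reagent. Cells were imaged on IncuCyte ZOOM (10× objective) at set time points, and stained cells were counted. Apoptotic cell number was normalized to percentage area confluence at the final time point.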
# [6] = test system: NCI-60 panel of tumor cell lines
# p38MAPKα, sequence (Q16539 whole entry): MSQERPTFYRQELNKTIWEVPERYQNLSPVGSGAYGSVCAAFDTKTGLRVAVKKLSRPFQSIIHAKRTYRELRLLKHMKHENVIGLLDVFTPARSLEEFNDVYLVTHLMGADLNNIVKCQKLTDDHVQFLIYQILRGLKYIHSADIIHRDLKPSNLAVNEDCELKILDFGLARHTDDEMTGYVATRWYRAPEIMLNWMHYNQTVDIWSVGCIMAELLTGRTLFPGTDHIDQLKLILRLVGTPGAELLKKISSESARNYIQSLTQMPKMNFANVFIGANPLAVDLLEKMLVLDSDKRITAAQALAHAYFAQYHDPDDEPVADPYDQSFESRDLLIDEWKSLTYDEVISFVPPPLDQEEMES
smiles,measurement,setting,value
"O=C1c2ccccc2C(=O)c2c1oc1c2c(=O)[nH]c2ccc(Cl)cc21 [3b, 2-Chloronaphtho[2′,3′:4,5]furo[3,2-c]quinoline-6,7,12(5H)-trione]",Growth percent (G%),"CCRF-CEM; 10^−5 M, 48 h",29.04%
same,GI50,CCRF-CEM; Homo sapiens,410 nM
same,CC50,"CCRF-CEM; Homo sapiens, read-out: LC50",> 100000 nM
same,TGI,CCRF-CEM; five-dose,4860 nM
same,Growth percent (G%),"HL-60 (TB); HL-60(TB), 10^−5 M, 48 h",94.52%
same,TGI,"HL-60 (TB); HL-60 (TB), five-dose",5250 nM
same,GI50,"HL-60 (TB); Homo sapiens, HL-60",1700 nM
same,CC50,"HL-60 (TB); Homo sapiens, HL-60, read-out: LC50",34800 nM
same,Growth percent (G%),"EKVX; 10^−5 M, 48 h",15.17%
same,GI50,EKVX; Homo sapiens,250 nM
same,CC50,"EKVX; Homo sapiens, read-out: LC50",26300 nM
same,TGI,EKVX; five-dose,2450 nM
same,Growth percent (G%),"HOP-92; HOP-92, 10^−5 M, 48 h",−37.24%
same,TGI,"HOP-92; HOP-92, five-dose",390 nM
same,GI50,"HOP-92; Homo sapiens, HOP-92",150 nM
same,CC50,"HOP-92; Homo sapiens, HOP-92, read-out: LC50",1000 nM
same,Growth percent (G%),"NCI-H322M; 10^−5 M, 48 h",13.98%
same,GI50,NCI-H322M; Homo sapiens,320 nM
same,CC50,"NCI-H322M; Homo sapiens, read-out: LC50",7240 nM
same,TGI,NCI-H322M; five-dose,1450 nM
same,GI50,"NCI-H522; Homo sapiens, NCI-H522",320 nM
same,CC50,"NCI-H522; Homo sapiens, NCI-H522, read-out: LC50",8130 nM
same,Growth percent (G%),"NCI-H522; NCI-H522, 10^−5 M, 48 h",−16.76%
same,TGI,"NCI-H522; NCI-H522, five-dose",1380 nM
same,Growth percent (G%),"HCC-2998; HCC-2998, 10^−5 M, 48 h",65.07%
same,TGI,"HCC-2998; HCC-2998, five-dose",2570 nM
same,CC50,"HCC-2998; Homo sapiens, HCC 2998, read-out: LC50",9120 nM
same,Growth percent (G%),"HCT-116; HCT-116, 10^−5 M, 48 h",−12.24%
same,TGI,"HCT-116; HCT-116, five-dose",1100 nM
same,GI50,"HCT-116; Homo sapiens, HCT-116",310 nM
same,CC50,"HCT-116; Homo sapiens, HCT-116, read-out: LC50",4570 nM
same,GI50,"KM 12; Homo sapiens, KM12",450 nM
same,CC50,"KM 12; Homo sapiens, KM12, read-out: LC50",27500 nM
same,Growth percent (G%),"KM 12; KM 12, 10^−5 M, 48 h",0.12%
same,TGI,"KM 12; KM 12, five-dose",3020 nM
same,GI50,"SW-620; Homo sapiens, SW-620",330 nM
same,CC50,"SW-620; Homo sapiens, SW-620, read-out: LC50",7590 nM
same,Growth percent (G%),"SW-620; SW-620, 10^−5 M, 48 h",−53.04%
same,TGI,"SW-620; SW-620, five-dose",1000 nM
same,GI50,"SF-295; Homo sapiens, SF-295",630 nM
same,CC50,"SF-295; Homo sapiens, SF-295, read-out: LC50",6610 nM
same,Growth percent (G%),"SF-295; SF-295, 10^−5 M, 48 h",−1.34%
same,TGI,"SF-295; SF-295, five-dose",2290 nM
same,GI50,"SNB-19; Homo sapiens, SNB-19",310 nM
same,CC50,"SNB-19; Homo sapiens, SNB-19, read-out: LC50",6170 nM
same,Growth percent (G%),"SNB-19; SNB-19, 10^−5 M, 48 h",7.11%
same,TGI,"SNB-19; SNB-19, five-dose",1100 nM
same,GI50,"M14; Homo sapiens, M14",400 nM
same,CC50,"M14; Homo sapiens, M14, read-out: LC50",4570 nM
same,Growth percent (G%),"M14; M14, 10^−5 M, 48 h",10.44%
same,TGI,"M14; M14, five-dose",1510 nM
same,GI50,"SK-MEL-28; Homo sapiens, SK-MEL-28",340 nM
same,CC50,"SK-MEL-28; Homo sapiens, SK-MEL-28, read-out: LC50",4680 nM
same,Growth percent (G%),"SK-MEL-28; SK-MEL-28, 10^−5 M, 48 h",−11.84%
same,TGI,"SK-MEL-28; SK-MEL-28, five-dose",1230 nM
same,GI50,"SK-MEL-5; Homo sapiens, SK-MEL-5",1300 nM
same,CC50,"SK-MEL-5; Homo sapiens, SK-MEL-5, read-out: LC50",3720 nM
same,Growth percent (G%),"SK-MEL-5; SK-MEL-5, 10^−5 M, 48 h",12.31%
same,TGI,"SK-MEL-5; SK-MEL-5, five-dose",1200 nM
same,GI50,"OVCAR-3; Homo sapiens, OVCAR-3",240 nM
same,CC50,"OVCAR-3; Homo sapiens, OVCAR-3, read-out: LC50",1820 nM
same,Growth percent (G%),"OVCAR-3; OVCAR-3, 10^−5 M, 48 h",−68.37%
same,TGI,"OVCAR-3; OVCAR-3, five-dose",560 nM
same,GI50,"OVCAR-4; Homo sapiens, OVCAR-4",170 nM
same,CC50,"OVCAR-4; Homo sapiens, OVCAR-4, read-out: LC50",1510 nM
same,Growth percent (G%),"OVCAR-4; OVCAR-4, 10^−5 M, 48 h",−42.04%
same,TGI,"OVCAR-4; OVCAR-4, five-dose",450 nM
same,GI50,"OVCAR-8; Homo sapiens, OVCAR-8",390 nM
same,CC50,"OVCAR-8; Homo sapiens, OVCAR-8, read-out: LC50",30200 nM
same,Growth percent (G%),"OVCAR-8; OVCAR-8, 10^−5 M, 48 h",−27.45%
same,TGI,"OVCAR-8; OVCAR-8, five-dose",2290 nM
same,Growth percent (G%),"A498; A498, 10^−5 M, 48 h",80.44%
same,TGI,"A498; A498, five-dose",950 nM
same,GI50,"A498; Homo sapiens, A498",210 nM
same,CC50,"A498; Homo sapiens, A498, read-out: LC50",3550 nM
same,Growth percent (G%),"ACHN; 10^−5 M, 48 h",−14.18%
same,GI50,ACHN; Homo sapiens,200 nM
same,CC50,"ACHN; Homo sapiens, read-out: LC50",2630 nM
same,TGI,ACHN; five-dose,580 nM
same,Growth percent (G%),"DU-145; DU-145, 10^−5 M, 48 h",−45.39%
same,TGI,"DU-145; DU-145, five-dose",780 nM
same,GI50,"DU-145; Homo sapiens, DU-145",280 nM
same,CC50,"DU-145; Homo sapiens, DU-145, read-out: LC50",12300 nM
same,GI50,"MCF7; Homo sapiens, MCF7",230 nM
same,CC50,"MCF7; Homo sapiens, MCF7, read-out: LC50",18600 nM
same,Growth percent (G%),"MCF7; MCF7, 10^−5 M, 48 h",0.70%
same,TGI,"MCF7; MCF7, five-dose",1050 nM
same,ability to inhibit p38MAPKα (in words),p38MAPKα,little tendency to inhibit
same,IC50,"p38MAPKα; p38MAPKα IC50, 10 μM GST-ATF2",28000 nM and 27900 nM
same,IC50,[1],3700 ± 600 nM
same,"phosphorylation of ERK substrates (p90RSK and ELK), in words","[2]; A375, 0.5–25 μM, EGF stimulation",dose-dependent inhibition
same,concentration enough to inhibit ELK phosphorylation,"[2]; A375, 12 h, then EGF 100 nM",10 µM
same,concentration enough to inhibit p-90RSK phosphorylation,"[2]; A375, 12 h, then EGF 100 nM",25 µM
same,effect on ERK or MKK½ phosphorylation or the JNK pathway,"[2]; A375, EGF stimulation",no effect
same,concentration at which inhibition of colony forming ability starts,A375 cells [3],10 µM
same,"A375 real time proliferation (growth confluence), in words",A375 cells [4],dose-dependent inhibition
same,caspase 3/7 activity in A375,[5],activation of caspase 3/7
same,Average G%,"[6]; average over tested NCI-60 cell lines, 10^−5 M (10 μM), 48 h",−4.7% and −4.5% and −4.69%
same,"TGI values, range over all cell lines",[6]; five-dose,350 to 27540 nM
same,"TGI, average",[6]; five-dose,1020 nM
